Compound activity deposited in PubChem BioAssay by Broad Institute.
Only some compounds are listed: those with a hit (about 4.4% of all), similar ones and a draw of the others.
Calb FLC: C. albicans growth inhibition with fluconazole, primary screen, CaCi-2 strain, Alamar Blue fluorescence; growth inhibition, % (no concentration beside the values); C. albicans CaCi-2 (fluconazole-resistant clinical isolate) + fluconazole, 48 h; actives 0.57% (n = 300,000); AID 1979, 2009;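 active = growth inhibition above about 58% in most replicates, limit read from the data, passing the limit was not always enough; inconclusive = exactly half the replicates above a set limit; inactive = most replicates below a set limit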;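 note: all wells also contain fluconazole at 8 µg/ml as a sub-toxic cotreatment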
T cruzi repl: inhibitors of intracellular T. cruzi growth, primary screen, luminescence, NIH3T3 host cells | inhibition, % (no concentration beside the values) | T. cruzi beta-gal in NIH3T3, 90 h | actives 1.4% (n = 300,000);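 active = mean inhibition across valid replicates above about 55%, limit read from the data; inconclusive = mean below that limit but half or more replicates reach it; inactive = mean below it, under half of replicates reach it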;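 note: signal also drops with host cell toxicity which is not excluded here; higher percent means less beta-gal luminescence so fewer parasites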
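System: NIH/3T3 fibroblasts plus reporter T. cruzi. Medium: DMEM plus 2% FBS. Probe or stimulus: 5000 reporter trypomastigotes per well. Compound: single 50 nL compound addition per well in DMSO. Incubation: co-culture of at least 90 h after 3 h attachment. Detection: GalScreen β-gal luminescence, detergent lysis, 60 min. Evaluation: parasite load inhibition, %.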
HIF act: HIF pathway transcriptional activators, primary screen, cell-based, U2OS HRE-luciferase, luminescence; U2OS HRE-luciferase reporter; normalized: DMSO 0%, desferrioxamine 100%; activation, % at 7.5 µM (by protocol); actives 0.32% (n = 300,000); AID 1910, 2009;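 active = mean activation of at least 10% of the iron chelator positive control signal, with at least half of replicates also reaching 10%; inconclusive = mean and replicate majority disagree about reaching 10%; inactive = mean and most replicates under 10%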
HSF-1 act: HSF-1 activators, primary screen, NIH3T3-HGL cells, MG132 stress, luminescence, single point | NIH3T3-HGL HSF-1 luciferase reporter, 8 h; 100% = twice DMSO control signal | activation, % at 9 µM | actives 1.7% (n = 300,000);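 active = mean replicate activation of at least 50% with a set share of replicates each reaching 50%; inconclusive = only one of those two conditions met; inactive = mean below 50% and too few replicates reaching it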
HSF1 inh: HSF1 inhibitors in luciferase reporter cells, primary screen, cell-based, NIH3T3, luminescence. AID 2098, 2009. actives 0.77% (n = 300,000). activity change, negative = inhibition, % at 7.5 µM (by protocol). NIH3T3-HGL HSE-luciferase, MG132-induced, luminescence 8 h; stronger effect = lower value;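 active = more than half of replicate wells show activity change below -50%, luminescence cut by over half; inconclusive = some wells, but at most half, below -50%; inactive = no replicate well below -50%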;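 note: luciferase reports HSF-1 transcriptional activity via heat shock element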
Of the large screens only hits and unclear results are named; the others gave an inactive call.

CCN(CC(=O)Nc1c(F)cccc1F)C(=O)c1cc([N+](=O)[O-])ccc1N1CCOCC1	none
Cc1ccc(C=Nc2ccc(N(C)C)cc2)o1	T cruzi repl 61.0
CC(C)(C)c1nnc(NC(=O)CCS(=O)(=O)c2ccccc2)s1	Calb FLC 93
O=C(CSc1nc2cc(Cl)ccc2s1)Nc1cccc(S(=O)(=O)N2CCOCC2)c1	HSF1 inh -54.1
O=C(Nc1ccc(S(=O)(=O)N2CCCC2)cc1)c1cccs1	none
CCc1nc2sc3ccccc3c(=O)c2c(=O)n1CCOC	none
CCOc1cccc2sc(N(CCCN(C)C)C(=O)c3ccc(S(=O)(=O)N4CCc5ccccc5C4)cc3)nc12	none
CCN1C(=O)C2C(C1=O)N1C(c3cccs3)C3C(=O)N(CC)C(=O)C3N1C2c1cccs1 (stereo not drawn)	none
COc1ccc(C(=O)CCNc2ccc(C)c(Cl)c2)cc1	none
Cc1ccc(-c2n[nH]c(Cc3ccccc3)n2)cc1	none
N#Cc1cc2ccccc2nc1SCC(=O)Nc1ccccc1N1CCOCC1	HSF-1 act 71.2
CCC1SC(CC)C(=O)N(CC(=O)Nc2ccc3c(c2)OCO3)C1=O (stereo not drawn)	HSF-1 act 53
CCC(C)NC(=O)C(Cc1ccccc1)NS(=O)(=O)c1ccc2c(c1)oc(=O)n2C (stereo not drawn)	none
CC1(C)CC(=O)C2=C(C1)N=C1c3ccccc3C(=O)C1C2c1ccc(Cl)cc1 (stereo not drawn)	none
CCOC(=O)Cn1c(COc2ccccc2OC)[n+](C)c2ccccc21	HSF1 inh -83.7
CC(=O)Nc1ccc(NC2=Nc3ccccc3N3C2=Nc2c(c(C)nn2-c2ccccc2)C3c2ccccc2)cc1 (stereo not drawn)	none
CCOc1ccc(N2CC(C(=O)N3CCc4ccccc43)CC2=O)cc1 (stereo not drawn)	HSF-1 act 52
O=C(NCc1ccc(N2CCCC2=O)cc1)Nc1ccccc1	HSF-1 act 54
O=C(NC(C(=O)c1ccccc1)N1CCCCC1)c1ccccc1 (stereo not drawn)	HSF-1 act 82
C1CCC2(CC1)C1=C(CCCC1)Nc1nnnn12	HIF act 126
CCCCCCC1CCC(c2nc(-c3ccncc3)no2)CC1 (stereo not drawn)	HIF act 34.8
CC1(C)CC(=O)C2=C(C1)OC1=C(C(=O)CC(C)(C)C1)C2c1cc([N+](=O)[O-])cc([N+](=O)[O-])c1O	Calb FLC 91
CN(C(=O)Nc1ccc(Cl)cc1Cl)[C@H]1c2cc(Br)ccc2OC[C@H]1CO	none
CC(C)c1ccc(/C=N/NC(=O)c2cccc(Cl)c2)cc1	HSF-1 act 55
COc1ccccc1CNC(=O)COC(=O)CCC(=O)c1cccs1	none
CC1CCCCN1CCNC(=O)c1ccc2c(=O)n(Cc3ccc(Cl)cc3)c(=S)[nH]c2c1 (stereo not drawn)	none
O=C(N/N=C/c1ccccn1)c1cc(-c2ccc(Br)cc2)nc2ccccc12	HSF-1 act 169
C=CCn1c(=O)c(C(=O)Nc2ccccc2S(N)(=O)=O)c(O)c2ccccc21	Calb FLC inconclusive
Cc1cc(/C=C2\SC(=S)N(Cc3ccco3)C2=O)c(C)n1-c1ccccc1	HSF1 inh -66.4
CCO[C@@H]1OC(C(=O)NCc2nc3ccccc3[nH]2)=C[C@H](C)[C@H]1CCCO	none
O=C(Cc1ccccc1)N/N=C/c1cc(Br)c(Br)o1	HSF-1 act 80
C/C(CC1CC2=C(CC1(C)C)C(C)(C)CCC2)=N\NC(N)=S (stereo not drawn)	T cruzi repl 56
COCCn1c(C)cc(C(=O)COC(=O)c2ccccc2Br)c1C	HSF1 inh -90
CC1CCCCN1S(=O)(=O)c1ccc(C(=O)Nc2nnc(-c3ccncc3)o2)cc1 (stereo not drawn)	none
O=C(O)CCC1(C(=O)O)OCCc2ccccc21 (stereo not drawn)	HSF1 inh -66.7
CCN1CCS/C1=C/C=C/C1=[N+](CC)CCS1	T cruzi repl 59
CN(C)CCC1CCN(c2cc(C#N)c(C#N)cc2[N+](=O)[O-])CC1	T cruzi repl 78.8
CC(C)CC(=O)NNC(=O)C(C)C	none
Cc1ccc2[nH]c(C(=O)O)c(NC(=O)[C@@H]3C[C@@H]3c3ccccc3)c2c1	none
CC(C)(O)[C@H]1Cc2cc3ccc(=O)oc3cc2O1	none
CCn1cc([N+](=O)[O-])c(C(=O)Nc2nc(-c3ccc(C)c(C)c3)c(C)s2)n1	HSF-1 act 61
CCC(C)c1ccc(OCc2ccc(C(=O)OC)o2)cc1 (stereo not drawn)	none
CCOC(=O)C1=CN(Cc2ccc(OC)cc2)C=C(C(=O)OCC)C1c1cccs1	HSF-1 act 51
CN1CCN(c2nc(C#N)cc(-c3ccccc3)n2)CC1	none
O=c1c2c([N+](=O)[O-])cc([N+](=O)[O-])cc2sn1Cc1ccccc1	T cruzi repl 57
O=C(O)c1cnn(-c2nc(-c3cccc(F)c3)cs2)c1C(F)(F)F	none
CCn1c(O)c(C=Nc2ccccc2)oc1=S	HSF1 inh -67
CN1CCN(c2ccc(Cl)cc2NC(=O)/C=C/c2ccc(F)cc2)CC1	none
Cc1[nH]c2ccccc2c1SCc1nnc(SCc2ccc(Cl)cc2)n1C	T cruzi repl 59.2
CCOc1ccc(/C=N/NC(=O)CCC(=O)Nc2ccc(F)cc2)cc1	none
COc1ccc(C(=O)Nc2ccccc2C(=O)N/N=C/c2ccccn2)cc1OC	HIF act 19
C/C(Cn1nnc([N+](=O)[O-])n1)=N\NC(=O)c1ccc(O)cc1O	T cruzi repl inconclusive
CC(c1ccccc1)N1CCn2c(nc3cc(NS(C)(=O)=O)ccc32)C1 (stereo not drawn)	Calb FLC 109
COc1cc(CCN2C(=O)c3cccc4cccc(c34)C2=O)c(S(=O)(=O)N2CCC(C)CC2)cc1OC	T cruzi repl 59
COCCN1CCN(C(=O)c2cc(COc3cc(C)ccc3C)on2)CC1	none
O=C(N/N=C/c1ccc2c(c1)OCO2)c1cccs1	none
COc1ccc(-c2nn(-c3ccccc3)cc2/C=C/C(=O)N2CCN(c3ccccn3)CC2)cc1	T cruzi repl 55
COc1ccc(C(=O)Nc2cccc3cccnc23)cc1OC	HSF-1 act 68
C=CCNC(=O)C(=O)Nc1ccc2c(c1)N(S(=O)(=O)c1cccs1)CCC2	none
COc1ccc(Nc2nc(N3CCCCC3)c3ccccc3n2)cc1	none
CCC1CCCCN1S(=O)(=O)c1ccc(NC(=O)c2ccncc2)cc1 (stereo not drawn)	none
CC(C)(C)C(=O)/C(=C/c1ccc(Cl)cc1)n1cncn1	HSF-1 act 150
COc1cccc(NC(=O)C2CCCN2C(=O)NC2CCCCC2)c1 (stereo not drawn)	none
CCS(=O)(=O)c1ncc(Cl)c(C(=O)Nc2ccc(C)cc2)n1	T cruzi repl 79, HSF1 inh -98
Cn1c(C(=O)O)c(CC(=O)Nc2ccc3c(c2)OCCO3)c2ccccc21	HSF1 inh -66
Cc1cc2nc(CCN3CCOCC3)n(S(=O)(=O)c3ccc(C(C)(C)C)cc3)c2cc1C	none
